Experimental data published in ChEMBL document CHEMBL5653631, “A Potent and Selective ULK1 Inhibitor Suppresses Autophagy and Sensitizes Cancer Cells to Nutrient Stress” (iScience, 2018).

Legend:
[1] = molecular target: T1, Protein kinase C epsilon type (Homo sapiens) (UniProt Q02156); assay: Inhibition of human recombinant PKCe at 40 nM in presence of ATP by radiometric assay relative to control
T1 sequence (whole entry): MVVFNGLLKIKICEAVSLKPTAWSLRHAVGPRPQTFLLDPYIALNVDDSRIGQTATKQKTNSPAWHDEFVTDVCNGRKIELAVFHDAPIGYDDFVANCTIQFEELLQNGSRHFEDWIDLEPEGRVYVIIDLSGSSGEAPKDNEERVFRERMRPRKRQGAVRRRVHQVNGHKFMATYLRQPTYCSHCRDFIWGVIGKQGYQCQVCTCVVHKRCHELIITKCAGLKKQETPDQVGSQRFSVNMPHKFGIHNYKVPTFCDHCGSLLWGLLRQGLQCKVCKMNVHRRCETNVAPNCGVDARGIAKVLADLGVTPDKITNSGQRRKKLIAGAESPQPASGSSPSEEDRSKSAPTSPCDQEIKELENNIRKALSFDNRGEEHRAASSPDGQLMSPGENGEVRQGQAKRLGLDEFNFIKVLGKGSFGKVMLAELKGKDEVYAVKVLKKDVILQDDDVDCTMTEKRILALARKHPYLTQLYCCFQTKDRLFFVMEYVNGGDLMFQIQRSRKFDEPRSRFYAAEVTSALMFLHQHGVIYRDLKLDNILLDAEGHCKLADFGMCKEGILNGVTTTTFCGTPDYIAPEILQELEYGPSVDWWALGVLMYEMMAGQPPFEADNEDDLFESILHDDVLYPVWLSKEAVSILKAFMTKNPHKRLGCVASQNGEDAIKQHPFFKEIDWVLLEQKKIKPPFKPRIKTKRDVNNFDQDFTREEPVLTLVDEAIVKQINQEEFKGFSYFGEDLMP

[2] = molecular target: Protein-tyrosine kinase 2-beta (Homo sapiens) (UniProt Q14289); assay: Inhibition of human recombinant PYK2 at 40 nM in presence of ATP by radiometric assay relative to control
[3] = molecular target: Macrophage-stimulating protein receptor (Homo sapiens) (UniProt Q04912); assay: Inhibition of human recombinant RON at 40 nM in presence of ATP by radiometric assay relative to control
[4] = molecular target: Proto-oncogene tyrosine-protein kinase ROS (Homo sapiens) (UniProt P08922); assay: Inhibition of human recombinant ROS at 40 nM related to control ULK1
[5] = molecular target: T2, Mitogen-activated protein kinase kinase kinase 7 (Homo sapiens) (UniProt O43318); assay: Inhibition of human recombinant TAK1 at 40 nM related to control ULK1
T2 sequence (whole entry): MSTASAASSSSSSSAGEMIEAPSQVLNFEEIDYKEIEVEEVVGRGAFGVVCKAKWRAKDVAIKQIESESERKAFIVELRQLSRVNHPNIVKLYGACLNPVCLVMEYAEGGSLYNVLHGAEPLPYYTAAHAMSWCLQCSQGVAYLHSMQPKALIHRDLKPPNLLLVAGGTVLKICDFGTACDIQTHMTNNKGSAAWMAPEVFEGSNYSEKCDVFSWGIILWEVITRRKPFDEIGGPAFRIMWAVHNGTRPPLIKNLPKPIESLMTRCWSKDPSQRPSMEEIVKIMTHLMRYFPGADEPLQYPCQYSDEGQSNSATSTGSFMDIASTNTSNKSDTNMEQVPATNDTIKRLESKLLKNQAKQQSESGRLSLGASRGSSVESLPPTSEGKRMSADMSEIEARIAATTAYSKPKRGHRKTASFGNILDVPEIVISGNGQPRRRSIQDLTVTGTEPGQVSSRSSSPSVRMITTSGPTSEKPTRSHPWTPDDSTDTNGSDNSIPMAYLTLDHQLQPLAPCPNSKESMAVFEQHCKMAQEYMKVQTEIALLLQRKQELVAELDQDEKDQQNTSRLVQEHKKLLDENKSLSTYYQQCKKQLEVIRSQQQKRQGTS

[6] = molecular target: ALK tyrosine kinase receptor (Homo sapiens) (UniProt Q9UM73); assay: Inhibition of human recombinant ALK at 15 nM in presence of ATP by radiometric assay relative to control
Summary of the method: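 Panel of 327 recombinant human kinases in radiometric activity assays, each screened in duplicate at a single inhibitor concentration; percent activity remaining relative to vehicle control, percent inhibition taken as 100 minus activity remaining.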

[7] = molecular target: 3-phosphoinositide-dependent protein kinase 1 (Homo sapiens) (UniProt O15530); assay: Inhibition of human recombinant PDK1 at 15 nM in presence of ATP by radiometric assay relative to control
[8] = molecular target: Cyclin-dependent kinase 13 (Homo sapiens) (UniProt Q14004); assay: Inhibition of human recombinant CHED at 500 nM in presence of ATP by radiometric assay relative to control
[9] = molecular target: T3, Serine/threonine-protein kinase DCLK3 (Homo sapiens) (UniProt Q9C098); assay: Inhibition of human recombinant DCAMKL3 at 500 nM in presence of ATP by radiometric assay relative to control
T3 sequence (whole entry): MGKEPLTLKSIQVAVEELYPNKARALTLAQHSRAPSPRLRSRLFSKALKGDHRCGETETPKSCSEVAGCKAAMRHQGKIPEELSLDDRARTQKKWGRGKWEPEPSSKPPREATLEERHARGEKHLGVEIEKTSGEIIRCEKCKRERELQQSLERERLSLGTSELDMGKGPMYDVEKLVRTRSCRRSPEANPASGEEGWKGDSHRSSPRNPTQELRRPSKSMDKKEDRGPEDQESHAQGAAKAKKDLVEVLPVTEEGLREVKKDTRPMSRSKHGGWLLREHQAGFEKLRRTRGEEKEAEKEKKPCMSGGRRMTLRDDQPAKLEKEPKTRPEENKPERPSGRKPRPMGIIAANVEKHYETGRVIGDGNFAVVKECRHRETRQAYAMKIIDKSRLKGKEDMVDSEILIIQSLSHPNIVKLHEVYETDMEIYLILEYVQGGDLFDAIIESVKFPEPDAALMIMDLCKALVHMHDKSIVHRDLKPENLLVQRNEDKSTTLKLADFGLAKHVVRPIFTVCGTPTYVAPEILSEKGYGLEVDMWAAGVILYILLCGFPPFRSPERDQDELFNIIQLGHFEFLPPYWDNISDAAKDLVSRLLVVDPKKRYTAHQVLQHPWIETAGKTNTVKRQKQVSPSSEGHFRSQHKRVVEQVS

Proto-oncogene tyrosine-protein kinase ROS (Homo sapiens), sequence (P08922 whole entry): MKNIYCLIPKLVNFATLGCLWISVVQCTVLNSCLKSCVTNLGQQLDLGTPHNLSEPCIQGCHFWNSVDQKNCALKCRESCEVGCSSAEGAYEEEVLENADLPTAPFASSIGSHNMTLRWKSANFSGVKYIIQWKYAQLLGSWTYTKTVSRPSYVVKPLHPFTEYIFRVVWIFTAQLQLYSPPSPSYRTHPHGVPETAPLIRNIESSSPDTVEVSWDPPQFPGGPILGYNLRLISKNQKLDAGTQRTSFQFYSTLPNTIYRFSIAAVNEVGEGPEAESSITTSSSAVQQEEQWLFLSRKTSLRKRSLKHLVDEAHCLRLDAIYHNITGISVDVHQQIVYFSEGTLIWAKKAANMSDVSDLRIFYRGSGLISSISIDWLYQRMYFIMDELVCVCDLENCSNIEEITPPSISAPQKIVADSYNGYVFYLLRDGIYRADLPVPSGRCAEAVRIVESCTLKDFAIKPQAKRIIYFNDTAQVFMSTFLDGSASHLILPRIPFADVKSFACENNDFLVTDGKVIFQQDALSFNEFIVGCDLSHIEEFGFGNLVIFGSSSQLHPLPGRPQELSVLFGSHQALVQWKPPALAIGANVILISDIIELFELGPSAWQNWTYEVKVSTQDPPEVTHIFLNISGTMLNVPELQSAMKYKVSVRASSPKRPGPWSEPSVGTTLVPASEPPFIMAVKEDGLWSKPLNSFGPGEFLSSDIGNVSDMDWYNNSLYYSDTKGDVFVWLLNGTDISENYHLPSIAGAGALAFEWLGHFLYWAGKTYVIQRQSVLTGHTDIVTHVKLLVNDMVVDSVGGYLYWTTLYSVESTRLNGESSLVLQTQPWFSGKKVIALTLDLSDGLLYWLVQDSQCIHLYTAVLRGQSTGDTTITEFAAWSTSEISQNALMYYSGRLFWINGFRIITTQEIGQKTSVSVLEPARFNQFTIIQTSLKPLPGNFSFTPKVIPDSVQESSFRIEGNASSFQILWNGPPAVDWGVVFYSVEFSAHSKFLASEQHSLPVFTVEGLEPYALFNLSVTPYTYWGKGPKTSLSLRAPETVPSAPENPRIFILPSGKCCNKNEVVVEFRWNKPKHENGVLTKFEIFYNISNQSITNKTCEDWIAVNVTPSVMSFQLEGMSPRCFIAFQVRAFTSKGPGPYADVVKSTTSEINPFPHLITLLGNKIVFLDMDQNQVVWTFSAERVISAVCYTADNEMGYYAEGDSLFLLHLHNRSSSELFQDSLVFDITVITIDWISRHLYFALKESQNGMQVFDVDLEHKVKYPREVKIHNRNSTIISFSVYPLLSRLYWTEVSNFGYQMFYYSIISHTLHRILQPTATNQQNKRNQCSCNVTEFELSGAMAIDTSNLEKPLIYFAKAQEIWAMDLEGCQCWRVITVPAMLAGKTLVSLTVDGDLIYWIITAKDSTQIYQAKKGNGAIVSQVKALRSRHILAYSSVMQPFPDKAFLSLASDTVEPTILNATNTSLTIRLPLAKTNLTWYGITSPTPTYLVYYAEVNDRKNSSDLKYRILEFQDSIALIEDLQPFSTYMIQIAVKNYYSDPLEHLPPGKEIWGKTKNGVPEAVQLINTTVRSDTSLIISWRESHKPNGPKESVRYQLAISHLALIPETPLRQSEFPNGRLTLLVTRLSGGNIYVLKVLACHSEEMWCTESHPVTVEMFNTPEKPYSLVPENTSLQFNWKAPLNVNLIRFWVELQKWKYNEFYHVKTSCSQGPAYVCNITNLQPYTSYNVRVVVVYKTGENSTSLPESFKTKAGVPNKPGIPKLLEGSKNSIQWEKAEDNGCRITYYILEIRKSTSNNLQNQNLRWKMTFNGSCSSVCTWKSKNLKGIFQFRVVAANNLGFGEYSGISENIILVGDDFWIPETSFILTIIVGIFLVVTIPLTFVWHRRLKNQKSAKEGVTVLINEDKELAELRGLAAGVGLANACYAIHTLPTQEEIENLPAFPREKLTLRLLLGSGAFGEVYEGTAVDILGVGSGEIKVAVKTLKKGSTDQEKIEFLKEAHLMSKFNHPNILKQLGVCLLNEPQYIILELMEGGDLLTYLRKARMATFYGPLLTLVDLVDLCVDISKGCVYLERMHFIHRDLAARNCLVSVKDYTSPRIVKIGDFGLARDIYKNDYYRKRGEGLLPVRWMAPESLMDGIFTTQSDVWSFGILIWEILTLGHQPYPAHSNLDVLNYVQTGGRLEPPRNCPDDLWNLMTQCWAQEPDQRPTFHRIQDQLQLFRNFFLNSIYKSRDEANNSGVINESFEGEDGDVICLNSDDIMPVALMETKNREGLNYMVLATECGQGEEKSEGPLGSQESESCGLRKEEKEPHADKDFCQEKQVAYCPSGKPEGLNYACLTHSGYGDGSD
ALK tyrosine kinase receptor (Homo sapiens), sequence (Q9UM73 19-1620 limits assumed): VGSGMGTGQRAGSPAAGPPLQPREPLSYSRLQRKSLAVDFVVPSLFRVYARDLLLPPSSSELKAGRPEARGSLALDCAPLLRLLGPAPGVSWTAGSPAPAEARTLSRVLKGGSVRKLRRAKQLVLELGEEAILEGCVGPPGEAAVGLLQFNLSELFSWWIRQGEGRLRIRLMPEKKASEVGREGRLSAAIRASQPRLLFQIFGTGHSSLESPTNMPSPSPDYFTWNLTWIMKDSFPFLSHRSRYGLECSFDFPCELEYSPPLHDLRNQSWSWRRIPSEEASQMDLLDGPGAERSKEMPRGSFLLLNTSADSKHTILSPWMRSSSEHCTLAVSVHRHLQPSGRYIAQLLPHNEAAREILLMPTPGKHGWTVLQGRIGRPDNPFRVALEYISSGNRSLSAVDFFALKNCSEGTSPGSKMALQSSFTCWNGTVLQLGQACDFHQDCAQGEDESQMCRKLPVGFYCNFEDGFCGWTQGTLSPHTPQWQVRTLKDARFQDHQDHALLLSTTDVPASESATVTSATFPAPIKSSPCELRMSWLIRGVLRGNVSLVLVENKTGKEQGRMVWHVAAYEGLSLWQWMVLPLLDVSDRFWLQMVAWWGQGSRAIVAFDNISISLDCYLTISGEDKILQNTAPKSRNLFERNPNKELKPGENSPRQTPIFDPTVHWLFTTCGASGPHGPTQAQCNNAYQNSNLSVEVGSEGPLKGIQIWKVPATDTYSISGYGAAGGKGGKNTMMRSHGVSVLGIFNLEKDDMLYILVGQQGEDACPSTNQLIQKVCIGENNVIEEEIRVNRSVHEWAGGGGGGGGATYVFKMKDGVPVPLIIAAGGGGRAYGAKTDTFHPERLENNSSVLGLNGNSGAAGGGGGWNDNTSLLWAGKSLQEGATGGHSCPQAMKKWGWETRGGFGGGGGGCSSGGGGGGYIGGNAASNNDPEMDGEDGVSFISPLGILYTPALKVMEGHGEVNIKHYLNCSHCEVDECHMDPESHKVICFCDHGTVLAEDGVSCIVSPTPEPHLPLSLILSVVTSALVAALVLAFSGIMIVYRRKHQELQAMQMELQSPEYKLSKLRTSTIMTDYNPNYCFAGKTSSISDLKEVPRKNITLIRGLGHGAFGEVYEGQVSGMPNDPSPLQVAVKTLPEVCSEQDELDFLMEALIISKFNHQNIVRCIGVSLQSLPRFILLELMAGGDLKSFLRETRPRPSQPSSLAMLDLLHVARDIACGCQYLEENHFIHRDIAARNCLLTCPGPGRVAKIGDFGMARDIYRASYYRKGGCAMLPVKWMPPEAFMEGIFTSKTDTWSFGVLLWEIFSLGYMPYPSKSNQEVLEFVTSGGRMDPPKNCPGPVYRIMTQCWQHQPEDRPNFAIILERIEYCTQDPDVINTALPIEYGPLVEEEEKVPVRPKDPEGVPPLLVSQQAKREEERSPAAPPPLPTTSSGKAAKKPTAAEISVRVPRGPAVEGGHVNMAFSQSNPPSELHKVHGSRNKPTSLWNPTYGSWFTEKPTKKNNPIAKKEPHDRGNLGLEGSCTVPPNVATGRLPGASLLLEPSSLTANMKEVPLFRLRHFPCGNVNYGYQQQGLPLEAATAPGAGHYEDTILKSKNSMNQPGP
Protein-tyrosine kinase 2-beta (Homo sapiens), sequence (Q14289 whole entry, looked up): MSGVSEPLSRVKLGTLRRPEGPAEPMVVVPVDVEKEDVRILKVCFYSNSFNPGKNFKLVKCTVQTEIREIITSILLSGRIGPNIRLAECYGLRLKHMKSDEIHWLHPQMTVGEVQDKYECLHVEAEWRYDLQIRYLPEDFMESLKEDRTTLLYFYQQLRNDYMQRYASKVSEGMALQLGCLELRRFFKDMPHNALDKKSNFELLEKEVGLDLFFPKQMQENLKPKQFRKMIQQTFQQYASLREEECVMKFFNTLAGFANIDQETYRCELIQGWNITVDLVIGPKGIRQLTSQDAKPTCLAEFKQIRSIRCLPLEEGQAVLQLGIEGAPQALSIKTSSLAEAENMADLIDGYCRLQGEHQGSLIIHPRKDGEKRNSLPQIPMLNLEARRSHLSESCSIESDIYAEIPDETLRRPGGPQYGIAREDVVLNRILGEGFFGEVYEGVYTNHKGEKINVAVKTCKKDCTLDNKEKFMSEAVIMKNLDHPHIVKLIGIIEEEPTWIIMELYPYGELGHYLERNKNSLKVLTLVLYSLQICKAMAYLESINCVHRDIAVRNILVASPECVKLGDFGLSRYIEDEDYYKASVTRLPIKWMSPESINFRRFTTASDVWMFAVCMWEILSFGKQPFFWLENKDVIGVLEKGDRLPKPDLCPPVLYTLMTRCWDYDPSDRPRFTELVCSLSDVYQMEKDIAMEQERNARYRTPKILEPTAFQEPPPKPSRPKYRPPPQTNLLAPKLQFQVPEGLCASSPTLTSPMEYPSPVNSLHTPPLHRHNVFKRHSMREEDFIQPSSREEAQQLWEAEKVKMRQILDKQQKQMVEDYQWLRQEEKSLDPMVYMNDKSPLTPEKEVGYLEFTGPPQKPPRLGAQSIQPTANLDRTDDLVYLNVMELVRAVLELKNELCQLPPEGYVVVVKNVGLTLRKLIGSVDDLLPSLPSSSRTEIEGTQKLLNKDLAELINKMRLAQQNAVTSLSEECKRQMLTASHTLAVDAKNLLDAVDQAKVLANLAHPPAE

O=C(N[C@@H](C1CC1)C(F)(F)F)c1cc(-c2cnn3cc(-c4ccc(F)cc4)cnc23)cs1
inhibition [1]: 0% | inhibition [2]: 3% | inhibition [3]: 0% | fold change (FC) [4]: 0 | fold change (FC) [5]: 0

CC(C)[C@H](NC(=O)c1cc(-c2cnn3cc(-c4ccc(OCCN5CCCCC5)cc4)cnc23)cs1)C(F)(F)F
inhibition [6]: 0% | inhibition [7]: 6%

CNC(=O)c1ccccc1Oc1nc(Nc2cc(OC)c(OC)c(OC)c2)ncc1Br
inhibition [8]: 0% | inhibition [9]: 0%
